TRPC4 agonist = activators of mouse TRPC4 channel, primary screen, Fluo4 calcium, HEK293 TRPC4beta/mu-opioid cells; Short transient receptor potential channel 4 (Mus musculus), Q9QUQ5; hit rate 0.49% among 310,000; Fluo4 calcium fluorescence; active compounds read high; AID 2237, 2010; B-score at 10 µM;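 active means B-score above 5 SD of library B-scores, and initial fluorescence ratio not above library mean plus 5 SD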;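 further: positive B-score marks a calcium rise read as TRPC4 activation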
Target sequence (Q9QUQ5 whole entry, looked up): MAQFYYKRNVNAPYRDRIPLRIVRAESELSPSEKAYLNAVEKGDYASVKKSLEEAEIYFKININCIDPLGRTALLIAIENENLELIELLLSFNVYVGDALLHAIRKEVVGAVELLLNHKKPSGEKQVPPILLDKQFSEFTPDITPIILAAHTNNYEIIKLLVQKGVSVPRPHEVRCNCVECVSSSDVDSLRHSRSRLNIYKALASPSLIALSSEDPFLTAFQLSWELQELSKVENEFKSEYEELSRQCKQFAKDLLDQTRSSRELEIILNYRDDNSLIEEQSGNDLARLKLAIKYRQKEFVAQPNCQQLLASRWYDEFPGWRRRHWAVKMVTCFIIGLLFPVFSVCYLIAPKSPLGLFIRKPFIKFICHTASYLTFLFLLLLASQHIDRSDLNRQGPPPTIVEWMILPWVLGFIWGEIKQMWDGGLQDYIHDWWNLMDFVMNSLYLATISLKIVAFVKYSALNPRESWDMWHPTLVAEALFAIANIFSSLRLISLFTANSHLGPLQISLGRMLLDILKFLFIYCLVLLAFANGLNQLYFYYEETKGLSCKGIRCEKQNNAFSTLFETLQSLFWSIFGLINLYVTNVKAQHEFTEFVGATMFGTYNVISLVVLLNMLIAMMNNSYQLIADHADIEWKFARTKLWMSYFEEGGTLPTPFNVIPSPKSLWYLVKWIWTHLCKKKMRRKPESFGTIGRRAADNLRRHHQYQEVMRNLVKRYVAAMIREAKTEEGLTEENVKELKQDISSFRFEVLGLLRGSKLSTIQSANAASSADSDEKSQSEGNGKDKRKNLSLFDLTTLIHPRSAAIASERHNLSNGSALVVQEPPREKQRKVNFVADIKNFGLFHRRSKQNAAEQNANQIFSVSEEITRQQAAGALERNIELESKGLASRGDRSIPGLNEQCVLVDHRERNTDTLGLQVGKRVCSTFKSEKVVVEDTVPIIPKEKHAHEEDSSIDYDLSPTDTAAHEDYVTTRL
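System – HEK293 cells stably co-expressing mouse TRPC4beta and mu-opioid receptor · Signal – Fluo4 calcium-sensitive dye fluorescence, kinetic, 1 Hz baseline · Benchmarks – buffer (low) and maximal DAMGO (high) · Read-out – B score of integrated fluorescence ratio per well · Incubation – dye loading 45 min room temperature, 110 s kinetic read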
TRPC6 act = mouse TRPC6 channel activators, primary screen, cell-based, HEK293, membrane potential dye. Short transient receptor potential channel 6 (Mus musculus), Q61143. HEK293-TRPC6 membrane potential dye fluorescence; active compounds read high. B-score at 10 µM. hit rate 0.13% among 310,000. AID 2550, 2010;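 active means B-score of the integrated fluorescence ratio above library mean plus 3 SD, and starting fluorescence ratio within library mean plus 5 SD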;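 further: higher score means more depolarization so channel activation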
TRPC4 inh = inhibitors of mouse TRPC4 channel, primary screen, Fluo4 calcium, HEK293 TRPC4beta/mu-opioid cells | hit rate 0.39% among 300,000 | DAMGO-evoked Fluo4 calcium flux; active compounds read low | AID 2247, 2010 | B-score at 10 µM;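 active means B-score over 3 SD under the library average, no early fluorescence shift, positive overall ratio signal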
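System: stable TRPC4beta/mu-opioid receptor HEK293 cells; Dosing: single-point compound dosing; Measured by: Fluo4 Ca2+ flux fluorescence; Read-out basis: per-well B score of integrated baseline-normalized Fluo4 ratio.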
TRPC4 PAM = positive allosteric modulators of TRPC4, primary screen, cell-based, mouse TRPC4beta, HEK293 mu-opioid, Fluo-4 calcium. DAMGO EC20, Fluo-4 Ca2+ flux; active compounds read high. B-score at 10 µM. Short transient receptor potential channel 4 (Mus musculus), Q9QUQ5. hit rate 0.42% among 310,000. AID 2227, 2009;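 active means B-score of calcium response area above 5 SD of library B-scores, with initial fluorescence ratio within 5 SD of library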
TRPC6 inhibitor = mouse TRPC6 channel inhibitors, primary screen, cell-based, HEK293, membrane potential dye | Short transient receptor potential channel 6 (Mus musculus), Q61143 | ACh-evoked depolarization; active compounds read low | B-score at 10 µM | hit rate 1.1% among 310,000;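 active means B-score under library mean minus 3 SD, initial fluorescence not abnormally high, positive integrated signal ratio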;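 further: B-score derived from integrated fluorescence ratio over the kinetic read; more negative B-score means stronger inhibition of depolarization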
TRPC4 sel inh 2 = second selectivity test of TRPC6 inhibitors: effect on mouse TRPC4. shares compounds with TRPC6 inhibitor. HEK293 TRPC4/MOR, membrane potential dye fluorescence; channel activated by saturating DAMGO dose. inhibition, % at 10 µM. hit rate 42% among 920;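 active means compounds whose fluorescence signal differed from control wells by over 3 SD, either direction, in both duplicate plates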
TRPC4 spec = mouse TRPC4 modulation by TRPC6 hits, confirmation, selectivity assay for TRPC6 inhibitor project, cell-based, HEK293 TRPC4/mu-opioid, membrane potential dye; membrane potential fluorescence; activity change, negative = inhibition, % at 10 µM; hit rate 61% among 920; shares compounds with TRPC6 inhibitor;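 active means rise or fall in signal beyond 3 SD of buffer-only wells in both replicate plates, either sign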;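 further: integrated kinetic ratio of fluorescence range over baseline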
HEK293 MPD ctr 2-1 = nonspecific membrane potential effects, parental HEK293, confirmation, counter-screen for TRPC6 inhibitor project, cell-based, second counter screen; shares compounds with TRPC6 inhibitor; parental HEK293 membrane potential dye fluorescence; maximal acetylcholine challenge after compound addition; signal change vs control, % at 10 µM; hit rate 31% among 920; AID 2779, 2010;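 active means membrane potential signal moving either way by over 3 SD of the maximum-effect control, in both duplicate plates, meaning non-specific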
HEK293 MPD ctr-1 = membrane potential modulation in parental HEK293, confirmation, counter-screen for TRPC6 inhibitor project, cell-based; shares compounds with TRPC6 inhibitor; parental HEK293 membrane potential dye fluorescence; membrane potential signal change, % at 10 µM; hit rate 60% among 920; AID 2780, 2010;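 active means membrane potential signal shifting up or down by more than 3 SD of buffer-only wells, on both duplicate plates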
HEK293 MPD ctr-2 = parental HEK293 membrane potential modulation, confirmation, counter-screen for TRPC6 modulator project, cell-based | shares compounds with TRPC6 inhibitor | membrane potential dye fluorescence | membrane potential signal change, % at 10 µM | hit rate 51% among 2,400;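 active means membrane potential signal moves up or down beyond 5 SD from buffer-only wells, on both duplicate plates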
HEK293 MPD ctr 2-2 = second counter-screen for TRPC6 modulators: effect in parental HEK293 cells | inhibition, % at 10 µM | shares compounds with TRPC6 inhibitor | hit rate 14% among 2,400 | membrane potential dye fluorescence; after compound, maximal acetylcholine stimulation;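 active means membrane potential signal drops by more than 5 SD from the mean control signal, in both duplicate plates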
TRPC4 ctr mod = TRPC4 modulation by TRPC6 hit compounds, confirmation, selectivity assay for TRPC6 modulator project, cell-based, HEK293 TRPC4/mu-opioid, membrane potential dye, mouse | hit rate 69% among 2,400 | membrane potential fluorescence | shares compounds with TRPC6 inhibitor | percent change from control (negative = decrease, positive = increase), % at 10 µM | AID 488927, 2010;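 active means membrane potential signal moved up or down beyond 5 SD of buffer control wells, in both duplicate plates, actives on both sides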
TRPC4/MOR inh 2 = mouse TRPC4 off-target activity of TRPC6 modulators, second screen | HEK293 TRPC4/mu-opioid, membrane potential dye fluorescence; stimulated with maximal-effect DAMGO | inhibition, % at 10 µM | hit rate 55% among 2,400 | shares compounds with TRPC6 inhibitor;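 active means drop in membrane potential signal beyond 5 SD of the control wells in both duplicate plates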;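 further: TRPC4 counter screen for TRPC6 hits run under conditions tuned for TRPC6 not TRPC4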
TRPC6 block conf = mouse TRPC6 channel inhibitors, confirmation, HEK293 cells, membrane potential dye, duplicate | shares compounds with TRPC6 inhibitor | ACh-evoked depolarization | inhibition, % at 10 µM | hit rate 43% among 3,300 | AID 488960, 2010;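 active means fluorescence ratio falls more than 5 SD below the full-stimulation control mean, in both duplicate runs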;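 further: integrated fluorescence ratio of peak minus minimum over baseline after agonist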
TRPC6 act conf = mouse TRPC6 channel activators, confirmation, HEK293 cells, membrane potential dye, duplicate | HEK293-TRPC6 membrane potential dye fluorescence, FDSS | hit rate 11% among 2,800 | shares compounds with TRPC6 inhibitor | AID 488961, 2010 | activation, % at 10 µM;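 active means ratio signal rise beyond 5 SD above unstimulated control wells' mean, seen in both duplicate runs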
Numbers stand for hits; . = inactive; / = no result shown. Rows were chosen to be rich in hits. Some 2.3% of all compounds tested hit in one or more screens of this group.

SMILES	TRPC4 agonist	TRPC6 act	TRPC4 inh	TRPC4 PAM	TRPC6 inhibitor	TRPC4 sel inh 2	TRPC4 spec	HEK293 MPD ctr 2-1	HEK293 MPD ctr-1	TRPC6 block conf	TRPC6 act conf	others
CCn1c(SCC(=O)Nc2cccc(C)c2)nc2ccccc2c1=O	.	.	.	.	.	/	/	/	/	/	/
O=C(O)COc1ccc(/C=C/c2nc3ccc([N+](=O)[O-])cc3s2)cc1	.	.	.	.	-8.5	.	-30%	.	-426%	.	.
O=C(CC(c1ccccc1O)N1CCCCC1)N1CCCCC1 (stereo unspecified)	.	.	.	.	-9.7	.	3.6%	.	4.8%	63%	/
Nc1nc(N2CCN(C(=O)c3ccco3)CC2)nc2ccccc12	.	.	.	.	-7.51	.	-23.0%	.	-411.5%	.	.
N#Cc1c(NC(=O)C2CC=CCC2C(=O)O)sc2c1CCCCCC2 (stereo unspecified)	.	.	.	.	.	/	/	/	/	/	/
CCN(CC(=O)Nc1cccc(OC)c1)CC(=O)Nc1ccc(C)cc1Cl	.	.	.	.	.	/	/	/	/	/	/
O=C(CSc1ncccn1)N1CCN(C(=O)CSc2ncccn2)CC1	.	.	.	.	.	/	/	/	/	/	/
CCc1ccc(OCC(=O)Nc2cccc3c2CCCC3)cc1	.	.	.	.	-5	/	/	/	/	.	.	HEK293 MPD ctr-2=.;HEK293 MPD ctr 2-2=.;TRPC4 ctr mod=.;TRPC4/MOR inh 2=.
Cc1ccc(OCC(O)CN2CCN(Cc3ccc4c(c3)OCO4)CC2)cc1C (stereo unspecified)	.	.	.	.	.	/	/	/	/	/	/
CC(C)(C)C1CCc2c(sc3ncn(N)c(=N)c23)C1 (stereo unspecified)	.	.	.	.	-6.5	/	/	/	/	46%	.	HEK293 MPD ctr-2=.;HEK293 MPD ctr 2-2=.;TRPC4 ctr mod=-16%;TRPC4/MOR inh 2=67%
CN(CC(=O)Nc1cccc(F)c1)C(=O)COc1cccc2c1OC(C)(C)C2	.	.	.	.	.	/	/	/	/	/	/
COc1cc(CNCCc2ccccc2F)ccc1OCc1ccc(Cl)nc1	.	.	.	.	-7.7	48%	.	226%	3.9%	60%	.
CN1CCC(OC(=O)COc2ccc(Br)cc2)CC1	.	.	.	.	-5.53	/	/	/	/	.	/	HEK293 MPD ctr-2=.;HEK293 MPD ctr 2-2=.;TRPC4 ctr mod=13.0%;TRPC4/MOR inh 2=.
Cn1c(=O)c2c(nc(N3CCCCCC3)n2Cc2cccc3ccccc23)n(C)c1=O	.	.	.	13	-8.8	.	.	.	.	.	.
CN(C)/C=C/C(=O)c1ccc(OCCN(C)c2ccccn2)cc1	.	.	.	.	-6.7	46%	37%	.	.	.	.
O=C(CC(c1ccccc1)c1cc(Cl)ccc1O)N1CCCC1 (stereo unspecified)	.	.	.	.	.	/	/	/	/	/	/
CNC(=S)N1N=C(c2ccc(C)cc2)CC1c1ccc(OC)c(OC)c1 (stereo unspecified)	.	.	.	.	.	/	/	/	/	/	/
Cc1ccc(-n2c(SCC(N)=O)nnc2-c2cccnc2)c(C)c1	.	.	.	.	.	/	/	/	/	/	/
Cc1cccc(Nc2c(-c3ccc(O)cc3)nc3ncccn23)c1	.	.	.	.	-5.15	/	/	/	/	.	.	HEK293 MPD ctr-2=-55.0%;HEK293 MPD ctr 2-2=.;TRPC4 ctr mod=-13.0%;TRPC4/MOR inh 2=56.5%
C#CCOCCOCCOCCNc1nc(N2CCN(C(=O)[C@H]([C@@H](C)CC)n3cc([C@@H](N)Cc4ccc(O)cc4)nn3)CC2)nc(N2CCN(C(=O)[C@H]([C@@H](C)CC)n3cc([C@@H](N)Cc4ccc(O)cc4)nn3)CC2)n1	.	.	.	.	-6.01	/	/	/	/	.	.	HEK293 MPD ctr-2=-102.0%;HEK293 MPD ctr 2-2=.;TRPC4 ctr mod=-28.5%;TRPC4/MOR inh 2=.
CCOc1ccc(S(=O)(=O)N(CC(=O)N/N=C/c2ccc(-c3ccc([N+](=O)[O-])cc3)o2)c2ccccc2)cc1	.	.	.	.	-5.13	/	/	/	/	.	/	HEK293 MPD ctr-2=.;HEK293 MPD ctr 2-2=.;TRPC4 ctr mod=.;TRPC4/MOR inh 2=.
CCOC(=O)c1cnc2c(C(=O)OC)cccc2c1NCc1cccnc1	.	.	.	.	-6.2	/	/	/	/	.	.	HEK293 MPD ctr-2=.;HEK293 MPD ctr 2-2=.;TRPC4 ctr mod=14%;TRPC4/MOR inh 2=.
CN(C)CC/C=C1\c2ccccc2COc2ccccc21	.	.	.	.	.	/	/	/	/	/	/
O=C1COc2ccc(S(=O)(=O)N3CCCC3)cc2N1	.	.	.	.	.	/	/	/	/	/	/
CCCC(O)(CCN1CCOCC1)c1ccc(Cl)cc1 (stereo unspecified)	.	.	.	.	.	/	/	/	/	/	/
CCCS(=O)(=O)N1CCCC(C(=O)NCC2CCCO2)C1 (stereo unspecified)	.	.	.	.	.	/	/	/	/	/	/
CCOC(=O)C1(Cc2cccc(F)c2)CCN(C(=O)COC)CC1	.	.	.	.	.	/	/	/	/	/	/
Cc1ccc(S(=O)(=O)c2ccc(Cl)cc2)cc1S(=O)(=O)NC(C)C(=O)O (stereo unspecified)	.	.	.	.	.	/	/	/	/	/	/

Screening results (PubChem BioAssay)
